Rows were chosen to be rich in hits. Some 1.7% of all compounds tested hit in one or more screens of this group.
CSN inh – CSN deneddylation inhibition; inhibition, % at 12.5 µM; Q92905; 360,000 tested, 0.38% active; Purified CSN, SCF-Nedd8-OG deneddylation, fluorescence polarization;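 active = pattern-corrected inhibition above about 35%, with an unprinted fluorescence ratio check between 0.5 and 1.5, limit read from the data, passing the limit was not always enough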
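Assay system: HEK293T-derived human Csn5 enzyme; quantity: 0.24 nM enzyme; medium: Tris/NaCl/DTT buffer, pH 7.5; also added: substrate SCFSkp2-Nedd8OG, 10 nM; doses: 12.5 µM compound; schedule: 90 min reaction at room temperature; signal: FP; read-out: % inhibition of substrate cleavage by Csn5; benchmarks: substrate-only high control, full reaction low control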
IDE cell activ – activators of human insulin-degrading enzyme in cells | P14735 | HEK cells, FAbeta-B cleavage, fluorescence polarization; 0% vehicle, 100% cell-free pure enzyme wells | activation, % at 5.96 µM | 340,000 tested, 0.073% active;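 active = activation above the mean of all tested compounds plus 3 SD, set per screening campaign, cut at about 17% in these data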
HNF4A DNA FP – change in binding of human HNF4 alpha to DNA | P41235 | HNF4a-FITC DNA binding, fluorescence polarization, 1 h | activity change, % at 10 µM | 360,000 tested, 0.3% active; in the data active = activity change above about 30%, passing the limit was not always enough
Target sequence (P41235 whole entry, looked up): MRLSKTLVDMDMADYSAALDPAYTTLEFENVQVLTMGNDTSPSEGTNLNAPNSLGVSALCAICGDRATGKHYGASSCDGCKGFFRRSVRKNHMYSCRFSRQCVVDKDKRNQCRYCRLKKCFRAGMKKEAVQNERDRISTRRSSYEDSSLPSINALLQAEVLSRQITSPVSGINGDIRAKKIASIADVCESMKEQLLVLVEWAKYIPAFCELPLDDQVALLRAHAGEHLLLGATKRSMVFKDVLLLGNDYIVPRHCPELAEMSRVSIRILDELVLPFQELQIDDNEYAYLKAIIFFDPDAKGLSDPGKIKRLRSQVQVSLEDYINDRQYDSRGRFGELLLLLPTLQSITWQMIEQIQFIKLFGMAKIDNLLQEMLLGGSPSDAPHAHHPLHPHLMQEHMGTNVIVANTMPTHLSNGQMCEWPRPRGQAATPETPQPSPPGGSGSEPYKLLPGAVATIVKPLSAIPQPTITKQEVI
Rpn11 inh – Rpn11 (human) deubiquitinase inhibition; O00487; human 26S proteasome, Ub4-pepOG fluorescence polarization; 20S core pre-blocked with epoxomicin; calls only at 20 µM; 360,000 tested, 0.59% active;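 active = inhibition at 20 µM, scaled to each plate's controls, above about 33%, limit read from the data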
TPT1 inh – inhibitors of Candida albicans tRNA 2'-phosphotransferase TPT1 | inhibition, % at 5 µM | AID 1962 | 300,000 tested, 0.81% active | recombinant caTPT1, FP RNA substrate dephosphorylation;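 active = inhibition above the mean of all tested compounds plus 3 SD, set per screening campaign, cut at about 24% in these data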
IDE cell inh – cellular human IDE inhibition | inhibition, % at 5.59 µM | 320,000 tested, 0.41% active | HEK cells, FAbetaB cleavage, fluorescence polarization | P14735;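 active = percent inhibition above the average of all tested compounds plus 3 SD, set per screening campaign, cut at about 16% in these data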;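 note: IDE supplied by intact live HEK cells; FP after avidin binding of uncleaved biotin substrate so inhibition keeps polarization high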
Rpn11 inh conf – Rpn11 inhibition confirmation, single concentration; shares compounds with Rpn11 inh; purified human 26S proteasome, Ub4-pepOG fluorescence polarization; proteasome pretreated with epoxomicin; inhibition, % at 20 µM; 1,900 tested, 29% active; AID 602318
MMP-2 counter-1 – blocks human MMP-2, flagging nonselective RPN11 hits; 1,900 tested, 4% active; recombinant MMP-2, FRET peptide cleavage fluorescence; inhibition, % at 20 µM; AID 602330; shares compounds with Rpn11 inh;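 note: human MMP-2 activated beforehand with APMA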
Thrombin inh – counter-screen for RPN11 inhibitors: inhibition of bovine thrombin | shares compounds with Rpn11 inh | bovine thrombin cleavage of Ub4-pepOG, fluorescence polarization | inhibition, % at 20 µM | 1,900 tested, 13% active | AID 602333;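 active = mean inhibition at least 40% at 20 µM, or signal 3 deviations below plate average, so some actives read negative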
CSN deneddyl val – Csn5 (human) deneddylation inhibition, single-concentration validation | Csn5 deneddylation of SCF-Nedd8OG, fluorescence polarization, 90 min | shares compounds with CSN inh | 540 tested, 62% active | inhibition, % at 16.6 µM | AID 720654; in the data active = inhibition above about 50%
MMP-2 counter-2 – counter-screen for CSN deneddylation inhibitors: human MMP-2 inhibition. shares compounds with CSN inh. recombinant MMP-2, FRET substrate fluorescence, 60 min. inhibition, % at 16.6 µM. 540 tested, 33% active;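 active = corrected plate-normalized z-score of 5 or more, or -5 or less, or inhibition of 15% or more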
Thrombin cntr – blocks bovine thrombin in a CSN deneddylation counter-screen. 540 tested, 49% active. shares compounds with CSN inh. AID 720656. inhibition, % at 16.6 µM. bovine thrombin cleavage of Ub4-pepOG, fluorescence polarization;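 active = inhibition at or above a set limit, with a fluorescence interference ratio between 0.5 and a set maximum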
Numbers stand for hits; n = inactive; x = no result given; + = active, no number. Cut-off read from the data, not from the text of the source, unless noted: active = inhibition above about 40%; inactive = the rest.

SMILES	CSN inh	IDE cell activ	HNF4A DNA FP	Rpn11 inh	TPT1 inh	IDE cell inh	Rpn11 inh conf	MMP-2 counter-1	Thrombin inh	CSN deneddyl val	MMP-2 counter-2	Thrombin cntr
Cc1c2cnn(CC(=O)Nc3c(F)c(F)cc(F)c3F)c(=O)c2c(C)n1Cc1ccccc1F	62	n	n	+	n	n	134	n	n	n	n	n
O=C(CSc1nc(-c2ccc(Cl)cc2)cs1)Nc1cccc([N+](=O)[O-])c1	n	n	n	n	n	n	x	x	x	x	x	x
CC(=O)NCCc1ccc(S(=O)(=O)NC2OC(=O)c3ccccc32)cc1 (configuration not stated)	n	n	n	n	n	n	x	x	x	x	x	x
O=C(OCc1cnc(Cl)s1)c1ccc(Cl)cc1	n	n	n	n	n	n	x	x	x	x	x	x
CC1(C)Cc2c(c(-c3ccccc3Cl)[nH]c(=O)c2C#N)CO1	n	n	n	n	n	n	x	x	x	x	x	x
Cc1c(NC(=O)C2CCCCN2S(=O)(=O)c2ccc(Cl)cc2)c(=O)n(-c2ccccc2)n1C (configuration not stated)	n	n	n	n	n	n	x	x	x	x	x	x
COc1cc2cc(C(c3nnnn3C3CCCC3)N3CCCCC3)c(=O)[nH]c2cc1OC (configuration not stated)	n	n	n	n	n	n	x	x	x	x	x	x
O=Cc1cn(-c2ccccc2)nc1-c1cc2cc(O)ccc2oc1=O	84	n	n	+	n	n	42	n	n	n	n	n
CCc1ccc(NC(=O)CS(=O)CC(=O)Nc2ccc(N3CCOCC3)cc2)cc1 (configuration not stated)	n	n	n	+	n	n	n	n	n	x	x	x
O=C(CN1C(=O)CCC1=O)Nc1ccc2c3c(cccc13)CC2	n	n	n	+	n	n	n	n	n	x	x	x
O=C(N/N=C/c1cc(Cl)ccc1O)c1ccc(Br)cc1	44	n	n	+	n	n	177	n	n	n	39	16
N#CC12C(N)=NC3(OCCO3)C1(C#N)C1=C(CCC1)NC2c1ccccc1 (configuration not stated)	n	n	n	n	n	n	x	x	x	x	x	x
CSc1ccc(/C=C(\C#N)C(=O)NC2CCCCC2)cc1	n	n	n	n	n	n	x	x	x	x	x	x
COc1ccc(N2CCN(Cc3nc4scc(-c5cccs5)c4c(=O)[nH]3)CC2)cc1	n	n	n	+	n	n	n	n	n	x	x	x
Cc1ccc(Cn2c(C(C)Nc3nc(-c4ccc(C)cc4)cs3)nc3cc(Cl)c(Cl)cc32)cc1 (configuration not stated)	38	n	n	+	n	n	65	51	n	55	15	n
O=C(/C=C\c1ccc(-c2ccccc2)o1)c1ccccc1	n	n	n	n	n	n	x	x	x	x	x	x
COc1cc2nc(C(C)(C)C)oc(=O)c2cc1OC	n	n	n	n	n	n	x	x	x	x	x	x
CCS(=O)(=O)C1=NN2C(=N)/C(=C\c3ccc(OC(=O)c4ccco4)c(OC)c3)C(=O)N=C2S1	n	n	n	+	n	n	n	n	n	x	x	x
CC1(C)Cc2c(sc(NC(=O)COc3cccc4ccccc34)c2C#N)C(C)(C)N1	101	n	214	+	n	n	n	n	n	n	n	n
COc1ccc(-c2c(C(=O)O)c(C(=O)O)c3n2CCC3)cc1	n	n	n	n	n	n	x	x	x	x	x	x
O=C1NN(c2ccc(Cl)cc2)C(=O)/C1=C\c1ccc(-c2cccc(C(=O)O)c2)o1	36	n	n	+	x	x	142	n	n	n	15	24
Cc1ccc(/C=N/N2CCN(c3ccccn3)CC2)cc1	n	n	n	n	n	n	x	x	x	x	x	x
O=C(CCCN1C(=O)/C(=C/c2ccco2)SC1=S)Nc1cccc(C(=O)O)c1	45	n	n	+	n	n	n	45	n	80	25	n
O=C(Nc1ccc(C2=NCCN2)cc1)c1ccc(C(=O)Nc2ccc(C3=NCCN3)cc2)c([N+](=O)[O-])c1	117	n	n	+	n	n	n	61	n	n	86	n
COc1cc(C)c2c(c1C=O)Oc1c(c(C)c(O)c3c1C(O)OC3=O)OC2=O (configuration not stated)	38	n	n	+	n	n	n	n	n	n	n	n
SMILES	CSN inh	IDE cell activ	HNF4A DNA FP	Rpn11 inh	TPT1 inh	IDE cell inh	Rpn11 inh conf	MMP-2 counter-1	Thrombin inh	CSN deneddyl val	MMP-2 counter-2	Thrombin cntr
CC1CCCN(S(=O)(=O)c2ccc(Br)s2)C1 (configuration not stated)	n	n	n	+	n	n	n	n	n	x	x	x
CCCCCC(=O)Nc1cccc(C2=NOC3(C2)C[C@@H](C(N)=O)N(C(=O)CC(c2ccccc2)c2ccccc2)C3)c1 (some centres not stated)	n	n	n	n	n	n	x	x	x	x	x	x
Cc1c2cc[n+](CCN3CCCCC3)cc2c(C)c2c1[nH]c1ccc(O)cc12	100	n	n	+	x	x	69	42	n	n	93	40
CCOc1ccc(S(=O)(=O)Nc2ccc3c(c2)n(C)c(=O)n3C)cc1	n	n	n	n	n	n	x	x	x	x	x	x
CCCCC(=O)N1C/C=C\C(c2ccc(OC)cc2)N(Cc2ccc(F)cc2)C(=O)C1 (configuration not stated)	n	n	n	n	n	n	x	x	x	x	x	x
CCc1ccc(CN2CCN(S(=O)(=O)Cc3ccccc3)CC2)cc1	n	n	n	n	n	n	x	x	x	x	x	x
O=C(Nn1cnnc1)c1ccc(Br)s1	n	n	n	+	n	n	n	n	n	x	x	x
CCOc1ccccc1NC(=O)c1cc2ccccc2oc1=O	n	n	n	n	n	n	x	x	x	x	x	x
CC12CCCC(=O)C1CCC(=Cc1ccco1)C2=O (configuration not stated)	n	x	n	n	x	x	x	x	x	x	x	x
Cc1nnc(C)c2c(C)n(C(c3ccccc3)c3ccccc3)c(C)c12	n	n	n	+	n	n	n	n	n	x	x	x
